pIC50: −log10 of the molar value. Values after ≈ are worked out from the molar mass of the structure shown.
Assays:
[1] = tested on: Staphylococcus aureus; test: Antibacterial activity against Staphylococcus aureus ATCC 29213 assessed as reduction in bacterial growth by CLSI method based broth microdilution assay; assay type: functional
[2] = tested on: Streptococcus pneumoniae; test: Antibacterial activity against Streptococcus pneumoniae ATCC 49619 assessed as reduction in bacterial growth by CLSI method based broth microdilution assay; assay type: functional
Procedure, shortened: (§1)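 MIC by broth microdilution following CLSI guidelines for culturing and susceptibility testing; each determination run in triplicate. Agar dilution was used instead only ahead of frequency-of-resistance work.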

[3] = biological target: Cytochrome P450 2C9 (Homo sapiens, UniProt P11712); test: Inhibition of CYP2C9 (unknown origin)
[4] = biological target: Cytochrome P450 2D6 (Homo sapiens, UniProt P10635); test: Inhibition of CYP2D6 (unknown origin)
[5] = Thermodynamic solubility of compound at physiological pH; assay type: physicochemical; conditions: read-out: Therm_solubility
[6] = biological target: T1, Cytochrome P450 1A2 (Homo sapiens, UniProt P05177); test: Inhibition of CYP1A2 (unknown origin)
T1 sequence (P05177 whole entry): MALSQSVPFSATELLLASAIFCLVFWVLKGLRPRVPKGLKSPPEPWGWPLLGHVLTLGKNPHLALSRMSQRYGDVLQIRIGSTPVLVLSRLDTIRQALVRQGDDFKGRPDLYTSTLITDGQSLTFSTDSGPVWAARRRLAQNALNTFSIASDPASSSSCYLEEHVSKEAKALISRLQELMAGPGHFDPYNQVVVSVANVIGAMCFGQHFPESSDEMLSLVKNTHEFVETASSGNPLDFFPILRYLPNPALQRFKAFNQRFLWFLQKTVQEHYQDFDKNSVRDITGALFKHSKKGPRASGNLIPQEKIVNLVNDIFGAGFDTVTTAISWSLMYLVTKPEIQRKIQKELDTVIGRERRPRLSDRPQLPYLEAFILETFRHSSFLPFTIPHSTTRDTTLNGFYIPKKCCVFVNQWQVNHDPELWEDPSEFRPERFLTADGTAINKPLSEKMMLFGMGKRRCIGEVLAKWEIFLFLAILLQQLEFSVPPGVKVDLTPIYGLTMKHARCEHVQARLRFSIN

[7] = Cytotoxicity against human HepG2 cells; assay type: cell-based
[8] = tested on: Staphylococcus aureus; test: Antibacterial activity against methicillin-resistant Staphylococcus aureus VRS8 assessed as reduction in bacterial growth by CLSI method based broth microdilution assay; assay type: functional
[9] = biological target: Cytochrome P450 2C19 (Homo sapiens, UniProt P33261); test: Inhibition of CYP2C19 (unknown origin)
[10] = tested on: Staphylococcus aureus; test: Antibacterial activity against methicillin-resistant Staphylococcus aureus NRS74 assessed as reduction in bacterial growth by CLSI method based broth microdilution assay; assay type: functional
[11] = biological target: Cytochrome P450 3A4 (Homo sapiens, UniProt P08684); test: Inhibition of CYP3A4 (unknown origin)
[12] = Lipophilicity, logD of the compound at pH 7.4; assay type: physicochemical; conditions: buffer
[13] = tested on: Neisseria gonorrhoeae; test: Antibacterial activity against Neisseria gonorrhoeae assessed as reduction in bacterial growth by CLSI method based broth microdilution assay; assay type: functional; procedure, shortened: as §1
[14] = biological target: hERG (KCNH2) (Homo sapiens, UniProt Q12809); test: Inhibition of human ERG at 100 uM relative to control
[15] = tested on: Staphylococcus aureus; test: Antibacterial activity against fluoroquinolone and multidrug-resistant Staphylococcus aureus assessed as reduction in bacterial growth by CLSI method based broth microdilution assay; assay type: functional
Procedure, shortened: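 Run to CLSI guidelines by broth microdilution, in triplicate. Growth was read to give the MIC.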

[16] = biological target: Voltage-gated inwardly rectifying potassium channel KCNH2 (Homo sapiens, UniProt Q12809)
Chain of Voltage-gated inwardly rectifying potassium channel KCNH2 (Q12809 whole entry): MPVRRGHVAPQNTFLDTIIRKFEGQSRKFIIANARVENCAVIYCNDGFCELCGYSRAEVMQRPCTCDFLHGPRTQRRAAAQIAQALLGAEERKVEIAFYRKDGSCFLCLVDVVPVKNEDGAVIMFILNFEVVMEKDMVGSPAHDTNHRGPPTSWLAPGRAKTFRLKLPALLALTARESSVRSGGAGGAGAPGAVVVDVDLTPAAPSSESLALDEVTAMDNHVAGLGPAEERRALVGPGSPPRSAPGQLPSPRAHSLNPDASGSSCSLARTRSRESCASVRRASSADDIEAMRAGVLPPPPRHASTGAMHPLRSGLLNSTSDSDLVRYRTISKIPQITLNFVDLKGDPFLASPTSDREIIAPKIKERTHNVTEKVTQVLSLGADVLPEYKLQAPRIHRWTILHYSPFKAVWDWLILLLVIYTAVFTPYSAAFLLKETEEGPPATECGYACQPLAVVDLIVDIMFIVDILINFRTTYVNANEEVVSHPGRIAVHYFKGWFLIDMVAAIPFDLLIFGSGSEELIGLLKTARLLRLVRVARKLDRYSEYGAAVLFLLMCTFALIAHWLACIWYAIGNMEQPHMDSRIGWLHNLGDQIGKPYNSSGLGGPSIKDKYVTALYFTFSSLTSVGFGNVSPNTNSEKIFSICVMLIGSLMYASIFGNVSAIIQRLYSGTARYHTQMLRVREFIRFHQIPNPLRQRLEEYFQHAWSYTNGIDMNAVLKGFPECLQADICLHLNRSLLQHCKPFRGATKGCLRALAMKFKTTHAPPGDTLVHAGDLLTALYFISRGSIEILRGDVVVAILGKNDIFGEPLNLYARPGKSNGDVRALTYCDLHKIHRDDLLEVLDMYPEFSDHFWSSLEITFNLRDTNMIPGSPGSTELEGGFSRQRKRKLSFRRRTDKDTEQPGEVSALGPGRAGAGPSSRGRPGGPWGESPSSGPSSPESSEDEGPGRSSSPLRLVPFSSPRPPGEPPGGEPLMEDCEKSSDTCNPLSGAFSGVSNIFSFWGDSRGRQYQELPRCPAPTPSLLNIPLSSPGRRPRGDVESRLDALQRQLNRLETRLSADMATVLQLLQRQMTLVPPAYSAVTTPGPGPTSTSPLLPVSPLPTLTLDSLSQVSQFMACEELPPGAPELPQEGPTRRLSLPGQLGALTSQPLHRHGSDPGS

Chain of Cytochrome P450 3A4 (P08684 whole entry): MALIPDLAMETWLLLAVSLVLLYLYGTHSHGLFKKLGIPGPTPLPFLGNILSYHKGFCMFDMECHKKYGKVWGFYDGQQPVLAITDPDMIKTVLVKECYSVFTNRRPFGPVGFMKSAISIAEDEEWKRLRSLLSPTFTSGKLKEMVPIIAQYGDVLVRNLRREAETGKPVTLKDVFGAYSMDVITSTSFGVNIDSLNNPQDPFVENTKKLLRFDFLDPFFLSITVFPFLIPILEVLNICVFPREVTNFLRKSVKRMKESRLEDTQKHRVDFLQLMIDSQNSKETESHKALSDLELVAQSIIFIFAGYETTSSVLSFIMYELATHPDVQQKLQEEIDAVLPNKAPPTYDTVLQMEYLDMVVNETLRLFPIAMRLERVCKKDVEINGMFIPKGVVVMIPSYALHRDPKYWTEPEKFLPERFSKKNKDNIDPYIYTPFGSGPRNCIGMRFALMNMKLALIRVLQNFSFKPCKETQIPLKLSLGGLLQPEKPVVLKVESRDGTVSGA
Chain of Cytochrome P450 2D6 (P10635 whole entry): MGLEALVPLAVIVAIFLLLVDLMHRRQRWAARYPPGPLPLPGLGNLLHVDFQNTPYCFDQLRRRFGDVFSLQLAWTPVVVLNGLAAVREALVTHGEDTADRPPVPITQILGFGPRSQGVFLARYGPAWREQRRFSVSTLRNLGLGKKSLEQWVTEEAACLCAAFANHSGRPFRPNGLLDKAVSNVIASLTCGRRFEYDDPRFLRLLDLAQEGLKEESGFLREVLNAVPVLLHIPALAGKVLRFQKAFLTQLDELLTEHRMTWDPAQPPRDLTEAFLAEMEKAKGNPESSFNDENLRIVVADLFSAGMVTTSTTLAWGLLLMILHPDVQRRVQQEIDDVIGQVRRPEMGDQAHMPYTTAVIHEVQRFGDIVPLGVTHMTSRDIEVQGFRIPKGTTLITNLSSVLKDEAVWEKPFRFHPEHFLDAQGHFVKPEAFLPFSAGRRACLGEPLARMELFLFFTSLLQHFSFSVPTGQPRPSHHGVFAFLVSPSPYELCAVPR
Chain of Cytochrome P450 2C19 (P33261 whole entry): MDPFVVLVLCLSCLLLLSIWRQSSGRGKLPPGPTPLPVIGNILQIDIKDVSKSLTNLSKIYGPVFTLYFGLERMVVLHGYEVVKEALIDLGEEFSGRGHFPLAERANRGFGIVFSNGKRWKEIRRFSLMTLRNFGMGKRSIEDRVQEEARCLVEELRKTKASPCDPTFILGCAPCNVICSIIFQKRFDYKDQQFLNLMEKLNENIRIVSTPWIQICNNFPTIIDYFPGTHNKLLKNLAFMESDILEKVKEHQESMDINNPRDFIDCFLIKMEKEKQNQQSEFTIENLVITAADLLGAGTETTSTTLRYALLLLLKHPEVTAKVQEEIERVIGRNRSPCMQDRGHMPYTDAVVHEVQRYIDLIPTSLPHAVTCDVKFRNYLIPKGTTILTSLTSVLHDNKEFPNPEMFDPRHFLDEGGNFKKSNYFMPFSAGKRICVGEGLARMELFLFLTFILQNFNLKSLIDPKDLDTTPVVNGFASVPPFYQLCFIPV
Chain of Cytochrome P450 2C9 (P11712 whole entry): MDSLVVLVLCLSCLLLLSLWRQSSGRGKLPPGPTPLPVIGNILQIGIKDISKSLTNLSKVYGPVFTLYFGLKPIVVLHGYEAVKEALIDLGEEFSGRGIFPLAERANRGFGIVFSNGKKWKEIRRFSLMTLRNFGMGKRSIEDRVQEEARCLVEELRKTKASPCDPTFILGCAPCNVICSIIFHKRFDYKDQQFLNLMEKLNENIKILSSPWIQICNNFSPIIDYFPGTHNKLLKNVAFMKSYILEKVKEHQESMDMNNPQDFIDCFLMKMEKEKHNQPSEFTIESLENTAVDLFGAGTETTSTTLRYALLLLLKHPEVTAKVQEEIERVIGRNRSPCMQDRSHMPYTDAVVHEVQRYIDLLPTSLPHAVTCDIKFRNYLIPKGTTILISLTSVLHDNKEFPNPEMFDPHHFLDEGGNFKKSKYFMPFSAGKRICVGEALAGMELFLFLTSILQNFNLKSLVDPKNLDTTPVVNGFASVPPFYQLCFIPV
Chain of hERG (KCNH2) (Q12809 whole entry): as the sequence (Q12809 whole entry) above

| Compound | MIC [1] [µg/mL] | MIC [2] [µg/mL] | solubility thermodynamic [5] | CC50 [7] [µg/mL] | logD [12] | also measured |
| --- | --- | --- | --- | --- | --- | --- |
| Cc1c(-c2ccc(N)nn2)ccc2c3ocnc3c(=O)n(C3CC3)c12 | > 64 | > 64 | – | – | – | – |
| Cc1c(-c2ccc3[nH]ncc3c2)ccc2c3oc(CN)nc3c(=O)n(C3CC3)c12 | 0.06 (≈ 0.156 µM) | – | 10 µg/mL | 32 (≈ 83 µM) | – | pIC50 [3]: 6.70; pIC50 [4]: 4.90; pIC50 [6]: 4.91; MIC [8]: 2 µg/mL (≈ 5.19 µM); pIC50 [9]: 6.10; MIC [10]: 0.5 µg/mL (≈ 1.3 µM); pIC50 [11]: 5.89 |
| Cc1c(-c2ccc3[nH]c(N)nc3c2)ccc2c3ocnc3c(=O)n(C3CC3)c12 | 0.25 (≈ 0.673 µM) | 0.25 (≈ 0.673 µM) | 16 µg/mL | > 32 | 2.52 | – |
| Cc1c(-c2ccc(N)cc2F)ccc2c3ocnc3c(=O)n(C3CC3)c12 | 0.12 (≈ 0.343 µM) | 1 (≈ 2.86 µM) | 1.1 µg/mL | 16 (≈ 45.8 µM) | 3.05 | – |
| Cc1c(-c2cc(F)c(N)cc2F)ccc2c3ocnc3c(=O)n(C3CC3)c12 | 0.03 (≈ 0.0817 µM) | 1 (≈ 2.72 µM) | 3 µM | > 128 | 2.96 | MIC [13]: 0.06 µg/mL (≈ 0.163 µM); pIC50 [3]: < 4.52; inhibition at 100 µM [14]: 3%; pIC50 [4]: < 4.52; pIC50 [6]: < 4.52; MIC [8]: 0.5 µg/mL (≈ 1.36 µM); MIC90 [15]: 0.25 µg/mL (≈ 0.681 µM); pIC50 [9]: < 4.52; MIC [10]: 0.06 µg/mL (≈ 0.163 µM); pIC50 [11]: < 4.52 |
| Nc1cc(F)c(-c2ccc3c4ocnc4c(=O)n(C4CC4)c3c2)cc1F | 2 (≈ 5.66 µM) | – | – | – | – | – |
| Cc1c(-c2ccc3[nH]ncc3c2)ccc2c3ocnc3c(=O)n(C3CC3)c12 | 0.004 (≈ 0.0112 µM) | 0.5 (≈ 1.4 µM) | 1.1 µg/mL | > 16 | 3.29 | – |
| Cc1c(-c2ccc3c(c2)CNC3)ccc2c3ocnc3c(=O)n(C3CC3)c12 | 0.12 (≈ 0.336 µM) | 0.5 (≈ 1.4 µM) | 209 µg/mL | > 64 | 0.75 | – |
| Cc1nc2c(=O)n(C3CC3)c3c(C)c(-c4cc(F)c(N)cc4F)ccc3c2o1 | 0.03 (≈ 0.0787 µM) | – | – | – | – | – |
| Cc1c(-c2cc(F)c(C(=O)O)cc2F)ccc2c3ocnc3c(=O)n(C3CC3)c12 | 64 (≈ 161 µM) | > 128 | – | – | – | – |
| CCn1c(=O)c2ncoc2c2ccc(-c3cc(F)c(N)cc3F)c(C)c21 | 2 (≈ 5.63 µM) | – | – | – | – | – |
| Cc1c(-c2cc(F)c(N)cc2F)ccc2c3oc(CN)nc3c(=O)n(C3CC3)c12 | 0.06 (≈ 0.151 µM) | – | 36 µg/mL | > 64 | – | pIC50 [3]: 6.52; pIC50 [4]: 4.95; pIC50 [6]: 5.12; MIC [8]: 4 µg/mL (≈ 10.1 µM); pIC50 [9]: 6.30; MIC [10]: 0.06 µg/mL (≈ 0.151 µM); pIC50 [11]: 4.89 |
| Nc1cc(F)c(-c2cc3c(cc2F)c2ocnc2c(=O)n3C2CC2)cc1F | 0.25 (≈ 0.673 µM) | – | – | – | – | – |
| CCn1c(=O)c2ncoc2c2cc(F)c(-c3cc(F)c(N)cc3F)c(C)c21 | 1 (≈ 2.68 µM) | – | – | – | – | – |
| Cc1c(-c2ccc3nonc3c2)ccc2c3ocnc3c(=O)n(C3CC3)c12 | 0.25 (≈ 0.698 µM) | 4 (≈ 11.2 µM) | < 9 µg/mL | > 32 | 3.03 | – |
| Cc1c(-c2ccc(N)cc2)ccc2c3ocnc3c(=O)n(C3CC3)c12 | 0.5 (≈ 1.51 µM) | 4 (≈ 12.1 µM) | – | – | 2.59 | – |
| Cc1c(-c2cc(F)c(CO)cc2F)ccc2c3ocnc3c(=O)n(C3CC3)c12 | 0.06 (≈ 0.157 µM) | 0.25 (≈ 0.654 µM) | 1.9 µg/mL | > 32 | 3.14 | – |
| C[C@H]1COc2c(-c3cc(F)c(N)cc3F)ccc3c4ocnc4c(=O)n1c23 | 0.5 (≈ 1.35 µM) | – | – | – | – | – |
| Cc1c(-c2ccc(N)c(C#N)c2)ccc2c3ocnc3c(=O)n(C3CC3)c12 | 0.06 (≈ 0.168 µM) | 0.25 (≈ 0.701 µM) | – | > 4 | 2.94 | – |
| Cc1c(-c2ccc(C(C)N)cc2)ccc2c3ocnc3c(=O)n(C3CC3)c12 (configuration not stated) | 0.5 (≈ 1.39 µM) | 2 (≈ 5.56 µM) | – | > 32 | – | – |
| Cc1c(-c2ccccc2)ccc2c3ocnc3c(=O)n(C3CC3)c12 | 1 (≈ 3.16 µM) | 4 (≈ 12.6 µM) | – | – | – | – |
| Cc1c(-c2ccc3[nH]cnc3c2)ccc2c3ocnc3c(=O)n(C3CC3)c12 | 0.25 (≈ 0.701 µM) | 0.25 (≈ 0.701 µM) | < 9 µg/mL | > 16 | 3.03 | – |
| Cc1c(-c2cnc3[nH]ncc3c2)ccc2c3oc(CN)nc3c(=O)n(C3CC3)c12 | 0.25 (≈ 0.647 µM) | – | 618 µg/mL | > 128 | – | pIC50 [16]: 4.35; MIC [8]: 2 µg/mL (≈ 5.18 µM); MIC [10]: 2 µg/mL (≈ 5.18 µM) |
| Cc1c(-c2ccc(N)c(F)c2)ccc2c3ocnc3c(=O)n(C3CC3)c12 | 0.12 (≈ 0.343 µM) | 2 (≈ 5.72 µM) | – | > 128 | – | – |
| Nc1cc(F)c(-c2nc3c(cc2F)c2ocnc2c(=O)n3C2CC2)cc1F | 128 (≈ 344 µM) | – | – | – | – | – |
| Nc1cc(F)c(-c2ccc3c4ocnc4c(=O)n(C4CC4)c3c2Cl)cc1F | 0.25 (≈ 0.645 µM) | – | – | – | – | – |
| Cc1c(-c2cnc(N)cn2)ccc2c3ocnc3c(=O)n(C3CC3)c12 | 64 (≈ 192 µM) | > 128 | 6.8 µg/mL | – | 1.46 | – |
| Cc1c(-c2cnc(N)nc2)ccc2c3ocnc3c(=O)n(C3CC3)c12 | 1 (≈ 3 µM) | 4 (≈ 12 µM) | 15 µg/mL | > 32 | 1.32 | – |

Source: ChEMBL document CHEMBL4699432, “Rational design, synthesis and testing of novel tricyclic topoisomerase inhibitors for the treatment of bacterial infections part 1” (RSC Med Chem, 2020)
